What was measured:
[1] = Cytotoxicity against human MCF10A cells assessed as cell viability at 50 uM measured after 4 days by MTT assay relative to control; assay type: cell-based, MCF-10A; details: read-out: Activity
MCF7 = assay: Antiproliferative activity against human MCF7 cells assessed as inhibition of cell proliferation measured after 48 hrs by MTT assay; assay type: functional, cell-based; details: MCF7, 48 h
Method in brief: (§1)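 Cells tested by MTT: pancreatic Panc-1, breast MCF-7, colon HT-29 and A-549. Doxorubicin run alongside as the reference compound.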

PANC-1 [2] = assay: Antiproliferative activity against human PANC1 cells assessed as inhibition of cell proliferation measured after 48 hrs by MTT assay; assay type: functional, cell-based; details: PANC-1, 48 h; method in brief: as §1
HT-29 = assay: Antiproliferative activity against human HT-29 cells assessed as inhibition of cell proliferation measured after 48 hrs by MTT assay; assay type: functional, cell-based; details: HT-29, 48 h; method in brief: as §1
A549 = assay: Antiproliferative activity against human A549 cells assessed as inhibition of cell proliferation measured after 48 hrs by MTT assay; assay type: functional, cell-based; details: A549, 48 h; method in brief: as §1
[3] = target: Epidermal growth factor receptor (Homo sapiens, UniProt P00533); assay: Inhibition of human EGFR measured after 3 hrs by ELISA
Chain of Epidermal growth factor receptor (P00533 whole entry): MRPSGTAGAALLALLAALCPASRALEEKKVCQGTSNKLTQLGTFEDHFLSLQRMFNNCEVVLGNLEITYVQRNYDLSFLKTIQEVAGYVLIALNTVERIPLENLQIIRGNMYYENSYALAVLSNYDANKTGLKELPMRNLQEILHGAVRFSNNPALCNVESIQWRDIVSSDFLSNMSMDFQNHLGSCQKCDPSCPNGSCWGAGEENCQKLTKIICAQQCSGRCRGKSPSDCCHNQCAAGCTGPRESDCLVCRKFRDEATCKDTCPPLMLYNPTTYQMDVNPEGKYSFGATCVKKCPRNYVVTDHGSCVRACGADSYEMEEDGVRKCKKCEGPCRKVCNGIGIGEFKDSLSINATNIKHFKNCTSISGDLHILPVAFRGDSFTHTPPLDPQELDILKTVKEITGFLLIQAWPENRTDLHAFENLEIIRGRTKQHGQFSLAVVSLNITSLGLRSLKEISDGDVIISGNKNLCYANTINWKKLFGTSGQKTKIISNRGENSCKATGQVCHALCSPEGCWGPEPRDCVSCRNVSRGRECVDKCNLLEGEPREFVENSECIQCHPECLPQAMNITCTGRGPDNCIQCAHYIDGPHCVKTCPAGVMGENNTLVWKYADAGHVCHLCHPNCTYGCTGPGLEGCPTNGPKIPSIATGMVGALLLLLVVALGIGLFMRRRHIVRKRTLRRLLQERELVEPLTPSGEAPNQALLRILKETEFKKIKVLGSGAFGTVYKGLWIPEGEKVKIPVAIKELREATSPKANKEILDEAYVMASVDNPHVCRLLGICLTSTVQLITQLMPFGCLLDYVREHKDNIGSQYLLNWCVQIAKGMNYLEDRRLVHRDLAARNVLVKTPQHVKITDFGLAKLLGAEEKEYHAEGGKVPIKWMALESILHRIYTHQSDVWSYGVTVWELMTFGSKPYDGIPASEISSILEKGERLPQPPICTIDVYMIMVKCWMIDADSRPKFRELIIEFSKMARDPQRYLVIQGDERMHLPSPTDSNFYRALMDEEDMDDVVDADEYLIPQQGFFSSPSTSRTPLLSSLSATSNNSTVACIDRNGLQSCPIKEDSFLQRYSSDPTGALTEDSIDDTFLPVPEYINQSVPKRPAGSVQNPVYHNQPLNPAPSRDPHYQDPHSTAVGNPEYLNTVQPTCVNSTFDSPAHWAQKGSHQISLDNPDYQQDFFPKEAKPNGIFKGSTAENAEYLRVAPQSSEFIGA

PANC-1 [4] = assay: Induction of apoptosis in human PANC1 cells assessed as increase in caspase 3 level measured after 24 to 48 hrs relative to control; assay type: functional
Method in brief: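 Active caspase-3 protein in treated Panc-1 cells quantified as pg/mL. Reported as fold increase over untreated control cells, with doxorubicin as the reference drug.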

PANC-1 [5] = assay: Cell cycle arrest in human PANC1 cells assessed as accumulation at G0/G1 phase measured after 24 hrs by annexin v propidium iodide staining based flow cytometric analysis (reference value: 53.64%); assay type: functional
PANC-1 [6] = assay: Induction of apoptosis in human PANC1 cells assessed as increase in caspase 8 level measured after 24 to 48 hrs relative to control; assay type: functional
Method in brief: (§2)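 Caspase-8, caspase-9 and cytochrome c levels in treated Panc-1 cells expressed as fold change relative to untreated control cells.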

PANC-1 [7] = assay: Induction of apoptosis in human PANC1 cells assessed as increase in cytochrome C level using TMB substrate measured after 24 hrs relative to control; assay type: functional; method in brief: as §2
PANC-1 [8] = assay: Induction of apoptosis in human PANC1 cells assessed as increase in caspase 9 level measured after 24 to 48 hrs relative to control; assay type: functional; method in brief: as §2
PANC-1 [9] = assay: Cell cycle arrest in human PANC1 cells assessed as accumulation at G2/M phase measured after 24 hrs by annexin v propidium iodide staining based flow cytometric analysis (reference value: 9.95 %); assay type: functional
PANC-1 [10] = assay: Cell cycle arrest in human PANC1 cells assessed as accumulation at pre G1 phase measured after 24 hrs by annexin v propidium iodide staining based flow cytometric analysis (reference value: 1.79%); assay type: functional
PANC-1 [11] = assay: Induction of apoptosis in human PANC1 cells assessed as increase in BAX level by Sybr-green dye based RT-PCR analysis relative to control; assay type: functional
PANC-1 [12] = assay: Induction of apoptosis in human PANC1 cells assessed as downregulation of Bcl-2 expression level by Sybr-green dye based RT-PCR analysis relative to control; assay type: functional
PANC-1 [13] = assay: Induction of apoptosis in human PANC1 cells assessed as proportion of early apoptotic cells measured after 24 hrs by annexin v propidium iodide staining based flow cytometric analysis; assay type: functional
PANC-1 [14] = assay: Induction of apoptosis in human PANC1 cells assessed as proportion of late apoptotic cells measured after 24 hrs by annexin v propidium iodide staining based flow cytometric analysis; assay type: functional
PANC-1 [15] = assay: Induction of apoptosis in human PANC1 cells assessed as proportion of necrotic cells measured after 24 hrs by annexin v propidium iodide staining based flow cytometric analysis; assay type: functional

SMILES	viability at 96 h, 50 µM [1] [%]	IC50 (MCF7) [µM]	IC50 (PANC-1 [2]) [µM]	IC50 (HT-29) [µM]	IC50 (A549) [µM]	further results
Cn1c(=O)[nH]c2nc(SCC(=O)c3ccccc3)[nH]c2c1=O	> 90	11.6	9.4	11.1	11.9	
Cn1c(=O)c2[nH]c(SC/C(=N/O)c3ccc(Br)cc3)nc2n(C)c1=O	> 90	1.3	1.7	1.7	1.8	IC50 [3]: 0.45 µM; fold change (FC) (PANC-1 [4]): 5.91
CC(=O)c1ccc(NC(=O)CSc2nc3c([nH]2)c(=O)n(C)c(=O)n3C)cc1	> 90	6.1	5.1	6.4	6.9	
Cn1c(=O)c2[nH]c(SCC(=O)c3ccccc3)nc2n(C)c1=O	> 90	5.1	4.9	5.9	6.7	
COc1ccc(/C(CSc2nc3c([nH]2)c(=O)n(C)c(=O)n3C)=N\O)cc1	> 90	0.8	0.91	1.7	1.5	
CC(=O)c1ccc(NC(=O)CSc2nc3[nH]c(=O)n(C)c(=O)c3[nH]2)cc1	> 90	6.1	5.9	6.9	7.7	
Cn1c(=O)[nH]c2nc(SCC(=O)c3ccc(Cl)cc3)[nH]c2c1=O	> 90	6.3	6.1	7.2	8.1	
Cn1c(=O)[nH]c2nc(SCC(=O)c3ccc(Br)cc3)[nH]c2c1=O	> 90	11.2	9.7	11.5	11.9	
Cn1c(=O)[nH]c2nc(SC/C(=N/O)c3ccc(Br)cc3)[nH]c2c1=O	> 90	1.7	2.1	2	2.1	IC50 [3]: 2.88 µM; fold change (FC) (PANC-1 [4]): 4.99
Cn1c(=O)[nH]c2nc(SC/C(=N/O)c3ccccc3)[nH]c2c1=O	> 90	4.3	3.6	2.1	5.6	
Cn1c(=O)c2[nH]c(SC/C(=N/O)c3ccccc3)nc2n(C)c1=O	> 90	5.9	5.5	6.7	6.1	
Cn1c(=O)c2[nH]c(SC/C(=N/O)c3ccc(Cl)cc3)nc2n(C)c1=O	> 90	1	1.3	1.2	1.5	IC50 [3]: 0.4 µM; fold change (FC) (PANC-1 [4]): 4.11
C/C(=N/O)c1ccc(NC(=O)CSc2nc3[nH]c(=O)n(C)c(=O)c3[nH]2)cc1	> 90	9.1	7.7	6.2	7.3	
Cn1c(=O)c2[nH]c(SCC(=O)c3ccc(Br)cc3)nc2n(C)c1=O	> 90	7.6	7.4	6.5	7.9	
Cn1c(=O)[nH]c2nc(SC/C(=N/O)c3ccc(Cl)cc3)[nH]c2c1=O	> 90	1.4	1.7	1.8	1.89	IC50 [3]: 0.82 µM; Activity (PANC-1 [5]): 35.08%; fold change (FC) (PANC-1 [4]): 8.06; fold change (FC) (PANC-1 [6]): 3.47; fold change (FC) (PANC-1 [7]): 10.2; fold change (FC) (PANC-1 [8]): 15.68; Activity (PANC-1 [9]): 34.36%; Activity (PANC-1 [10]): 17.34%; fold change (FC) (PANC-1 [11]): 12.7; fold change (FC) (PANC-1 [12]): 0.239; Activity (PANC-1 [13]): 6.11%; Activity (PANC-1 [14]): 8.86%; Activity (PANC-1 [15]): 2.37%
COc1cccc2c1C(=O)c1c(O)c3c(c(O)c1C2=O)C[C@@](O)(C(=O)CO)C[C@@H]3O[C@H]1C[C@H](N)[C@H](O)[C@H](C)O1 [DOXORUBICIN]			1.41	1.01	1.21	Activity (PANC-1 [10]): 22.17%
COc1ccc(C(=O)CSc2nc3[nH]c(=O)n(C)c(=O)c3[nH]2)cc1	> 90	5.9	5.5	6.7	6.1	
Cn1c(=O)c2[nH]c(SCC(=O)c3ccc(Cl)cc3)nc2n(C)c1=O	> 90	8.4	7.2	9.9	8.4	
COc1ccc(/C(CSc2nc3[nH]c(=O)n(C)c(=O)c3[nH]2)=N\O)cc1	> 90	1.8	1.91	1.7	1.5	IC50 [3]: 0.71 µM; fold change (FC) (PANC-1 [4]): 7.65; fold change (FC) (PANC-1 [6]): 2.58; fold change (FC) (PANC-1 [7]): 11.43; fold change (FC) (PANC-1 [8]): 14.49; fold change (FC) (PANC-1 [11]): 8.9; fold change (FC) (PANC-1 [12]): 0.3378
C/C(=N/O)c1ccc(NC(=O)CSc2nc3c([nH]2)c(=O)n(C)c(=O)n3C)cc1	> 90	5.3	4.6	3.1	6.6	
COc1ccc(C(=O)CSc2nc3c([nH]2)c(=O)n(C)c(=O)n3C)cc1	> 90	7.6	6.4	8.1	7.9	

Reference: ChEMBL document CHEMBL4393713, “Synthesis and biological evaluation of novel xanthine derivatives as potential apoptotic antitumor agents” (Eur J Med Chem, 2019)
